Measurements taken from ChEMBL document CHEMBL1146595, “Constituents from the leaves of Phellodendron amurense var. wilsonii and their bioactivity” (J Nat Prod, 2003).

Tests used:
[1] = target: T1, Tyrosinase (Homo sapiens) (UniProt P14679); experiment: Inhibition of tyrosinase at 333 uM
T1 sequence (whole entry): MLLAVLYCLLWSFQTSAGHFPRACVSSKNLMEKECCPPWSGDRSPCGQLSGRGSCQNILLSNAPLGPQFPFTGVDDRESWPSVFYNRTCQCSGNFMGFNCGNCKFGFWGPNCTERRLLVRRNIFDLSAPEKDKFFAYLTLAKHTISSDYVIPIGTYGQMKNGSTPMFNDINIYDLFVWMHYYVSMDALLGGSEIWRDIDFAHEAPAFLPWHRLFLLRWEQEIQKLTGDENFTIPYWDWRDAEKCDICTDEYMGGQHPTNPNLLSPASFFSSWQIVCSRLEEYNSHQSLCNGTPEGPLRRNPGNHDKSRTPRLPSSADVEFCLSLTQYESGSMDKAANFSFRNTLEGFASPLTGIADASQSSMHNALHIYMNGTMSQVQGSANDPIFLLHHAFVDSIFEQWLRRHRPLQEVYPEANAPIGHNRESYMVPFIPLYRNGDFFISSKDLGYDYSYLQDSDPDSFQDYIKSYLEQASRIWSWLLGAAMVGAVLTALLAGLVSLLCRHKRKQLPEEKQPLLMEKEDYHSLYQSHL

[2] = test system: Radical scavenging activity; experiment: Antioxidant activity assessed as DPPH free radical scavenging activity at 250 uM; format: functional
Procedure, shortened: (§1)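 Radical-scavenging assay run by previously reported methods. Percent inhibition was recorded after a 30 min incubation.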

[3] = test system: Radical scavenging activity; experiment: Antioxidant activity assessed as DPPH free radical scavenging activity; format: functional; procedure, shortened: as §1

Molecule	inhibition [1] [%]	inhibition [2] [%]	IC50 [3] [µM]
CC[C@H](CC[C@@H](C)[C@H]1CC[C@H]2[C@@H]3CC=C4C[C@@H](O)CC[C@]4(C)[C@H]3CC[C@]12C)C(C)C	14.3		
O=c1c(O[C@@H]2O[C@H](CO)[C@@H](O)[C@H](O)[C@H]2O)c(-c2ccc(O)cc2)oc2cc(O)cc(O)c12		5.7	
CC(C)=CCc1c(O)cc(O)c2c1O[C@@H](c1ccc(O)cc1)[C@@H](O)C2=O		20.9	
VITAMIN E			8.3
C=C(C)[C@@H]1CC[C@]2(C)CC[C@]3(C)[C@H](CC[C@@H]4[C@@]5(C)CCC(=O)C(C)(C)[C@@H]5CC[C@]43C)[C@@H]12	-2.4		
CC1(C)O[C@H]2CC(=O)OC[C@]23[C@H]2CC[C@@]4(C)[C@H](c5ccoc5)OC(=O)[C@H]5O[C@]54[C@]2(C)C(=O)C[C@@H]13	3.6		
O=c1c(O[C@@H]2O[C@H](CO)[C@H](O)[C@H](O)[C@H]2O)c(-c2ccc(O)cc2)oc2cc(O)cc(O)c12		4.5	
CC(C)(O)CCc1c(O[C@@H]2O[C@H](CO)[C@@H](O)[C@H](O)[C@H]2O)cc(O)c2c(=O)c(O)c(-c3ccc(O)cc3)oc12 [AMURENSIN]	15.4		88.3
CC(C)=CCc1c(O[C@@H]2O[C@H](CO)[C@@H](O)[C@H](O)[C@H]2O)cc(O)c2c1O[C@H](c1ccc(O)cc1)[C@@H](O)C2=O		34.6	
O=c1c(O[C@@H]2O[C@H](CO)[C@@H](O)[C@H](O)[C@H]2O)c(-c2ccc(O)c(O)c2)oc2cc(O)cc(O)c12 [ISOQUERCETIN]			32.2
